According to ChEMBL document CHEMBL1134315 (J Med Chem, 2001):

Columns and labels:
[1] = molecular target: Transient receptor potential cation channel subfamily V member 1 (Rattus norvegicus, UniProt O35433); test: Binding affinity to vanilloid VR1 receptor using [3H]resiniferatoxin ([3H]-RTX) in rat spinal cord membranes; type: cell membranes, Membrane
In short: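 Radioligand displacement binding used these systems: CB1, rat cerebellum membranes with [3H]WIN55212-2; CB2, HEK293EBNA cells transfected with the human CB2 receptor, with [3H]CP55940; VR1, rat spinal cord membranes with [3H]RTX. Ki values come from two independent experiments, each run in triplicate, and are reported as mean ± standard error.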

Cannabinoid receptor 2 = Cannabinoid receptor 2 (Homo sapiens, UniProt P34972); test: Binding affinity to human CB2 cannabinoid receptor using [3H]CP-55940 in HEK293 EBNA transfected cells; type: cell-based
Chain of Cannabinoid receptor 2 (P34972 whole entry): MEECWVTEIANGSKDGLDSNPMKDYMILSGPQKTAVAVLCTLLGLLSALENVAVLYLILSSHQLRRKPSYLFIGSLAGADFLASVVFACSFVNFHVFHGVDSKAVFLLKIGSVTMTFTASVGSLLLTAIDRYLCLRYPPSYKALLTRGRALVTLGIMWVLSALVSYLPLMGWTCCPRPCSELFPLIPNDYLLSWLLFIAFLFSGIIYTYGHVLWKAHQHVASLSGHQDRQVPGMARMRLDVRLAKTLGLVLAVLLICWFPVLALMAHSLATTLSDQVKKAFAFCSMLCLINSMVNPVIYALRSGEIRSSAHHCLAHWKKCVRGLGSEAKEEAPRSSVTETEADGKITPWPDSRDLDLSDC

Cannabinoid receptor 1 = Cannabinoid receptor 1 (Rattus norvegicus, UniProt P20272); test: Binding affinity to CB1 cannabinoid receptor using [3H]WIN-55212-2 in rat cerebellum membranes; type: cell membranes, Membrane
Chain of Cannabinoid receptor 1 (P20272 whole entry): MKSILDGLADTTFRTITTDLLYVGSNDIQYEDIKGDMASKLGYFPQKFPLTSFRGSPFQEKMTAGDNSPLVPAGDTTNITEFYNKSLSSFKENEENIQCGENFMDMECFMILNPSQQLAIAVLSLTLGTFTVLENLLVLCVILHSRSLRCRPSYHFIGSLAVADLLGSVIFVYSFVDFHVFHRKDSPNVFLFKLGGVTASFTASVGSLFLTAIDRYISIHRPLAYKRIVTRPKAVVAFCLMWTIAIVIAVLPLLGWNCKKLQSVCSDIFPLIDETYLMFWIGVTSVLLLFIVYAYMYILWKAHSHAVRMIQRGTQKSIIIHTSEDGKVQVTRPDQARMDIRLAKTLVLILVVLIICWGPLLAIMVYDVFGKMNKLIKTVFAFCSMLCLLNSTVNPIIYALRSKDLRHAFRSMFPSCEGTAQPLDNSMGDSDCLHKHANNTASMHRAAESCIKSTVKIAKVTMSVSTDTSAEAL

U-937 [2] = test: Ability to inhibit [3H]anandamide uptake in human lymphoma U937 cells; type: functional, cell-based
In short: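 IC50 values come from three independent experiments, each run in triplicate, and are reported as mean ± standard error.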

U-937 [3] = test: Ability to inhibit [3H]anandamide uptake in human lymphoma U937 cells; inactive; type: functional, cell-based

Chain of Transient receptor potential cation channel subfamily V member 1 (O35433 whole entry): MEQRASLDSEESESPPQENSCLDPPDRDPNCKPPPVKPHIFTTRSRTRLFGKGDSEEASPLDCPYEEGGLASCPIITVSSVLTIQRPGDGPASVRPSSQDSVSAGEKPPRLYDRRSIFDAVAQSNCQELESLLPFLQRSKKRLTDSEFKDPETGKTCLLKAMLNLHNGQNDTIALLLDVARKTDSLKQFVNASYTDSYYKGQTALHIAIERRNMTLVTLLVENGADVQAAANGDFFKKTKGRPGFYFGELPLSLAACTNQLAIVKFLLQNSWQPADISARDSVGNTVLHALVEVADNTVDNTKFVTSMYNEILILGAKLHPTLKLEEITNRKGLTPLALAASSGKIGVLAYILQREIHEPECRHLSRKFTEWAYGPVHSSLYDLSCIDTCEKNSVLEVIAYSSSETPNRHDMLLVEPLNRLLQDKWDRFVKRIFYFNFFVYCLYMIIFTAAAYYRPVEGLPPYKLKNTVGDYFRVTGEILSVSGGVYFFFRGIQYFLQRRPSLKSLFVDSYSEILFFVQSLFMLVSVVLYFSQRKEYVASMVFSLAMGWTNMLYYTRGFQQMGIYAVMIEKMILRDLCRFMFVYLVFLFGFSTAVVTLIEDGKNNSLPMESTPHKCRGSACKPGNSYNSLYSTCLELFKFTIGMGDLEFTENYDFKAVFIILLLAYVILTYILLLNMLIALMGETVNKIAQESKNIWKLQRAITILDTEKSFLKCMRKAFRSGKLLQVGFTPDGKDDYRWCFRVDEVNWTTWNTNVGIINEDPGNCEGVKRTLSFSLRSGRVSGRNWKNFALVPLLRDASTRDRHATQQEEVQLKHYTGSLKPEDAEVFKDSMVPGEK

Row | Structure (SMILES) | Ki [1] [nM] | Ki (Cannabinoid receptor 2) [nM] | Ki (Cannabinoid receptor 1) [nM] | IC50 (U-937 [2]) [nM] | IC50 (U-937 [3])
1 | CCCCC/C=C\C/C=C\C/C=C\C/C=C\CCCC(=O)NCCO [ANANDAMIDE] | 169 |  |  |  | 
2 | CCCCC/C=C\C/C=C\C/C=C\C/C=C\CCCC(=O)OCc1ccco1 | > 5000 | > 1000 | > 1000 | 24000 | 
3 | CCCCC/C=C\C/C=C\C/C=C\C/C=C\CCCC(=O)NCc1ccco1 | < 5000 | > 1000 | > 1000 | 5000 | 
4 | CCCCC/C=C\C/C=C\C/C=C\C/C=C\CCCC(=O)NCc1cccs1 | > 5000 | > 1000 | > 1000 | 5700 | 
5 | CCCCC/C=C\C/C=C\C/C=C\C/C=C\CCCC(=O)NCc1cccn1C | > 5000 | 70 | 124 | 5000 | 
6 | CCCCC/C=C\C/C=C\C/C=C\C/C=C\CCCC(=O)OCc1ccoc1 | < 5000 | > 1000 | > 1000 | 14000 | 
7 | CCCCC/C=C\C/C=C\C/C=C\C/C=C\CCCC(=O)OCC1CCCO1 (configuration not stated) | > 5000 | > 1000 | > 1000 | 18000 | 
8 | CCCCC/C=C\C/C=C\C/C=C\C/C=C\CCCC(=O)OCc1cccs1 | > 5000 | > 1000 | > 1000 |  | Not Active
9 | CCCCC/C=C\C/C=C\C/C=C\C/C=C\CCCC(=O)NCc1ccoc1 | > 5000 | 67 | > 1000 | 800 | 
10 | CCCCC/C=C\C/C=C\C/C=C\C/C=C\CCCC(=O)OCc1ccsc1 | > 5000 | > 1000 | > 1000 | 3000 | 
11 | CCCCC/C=C\C/C=C\C/C=C\C/C=C\CCCC(=O)NCC1CCCO1 (configuration not stated) | > 5000 | > 1000 | > 1000 | 8000 | 
12 | CCCCC/C=C\C/C=C\C/C=C\C/C=C\CCCC(=O)Nc1ccc(O)cc1 | > 5000 | > 1000 | > 1000 | 4000 | 
13 | CCCCC/C=C\C/C=C\C/C=C\C/C=C\CCCC(=O)OCC1CCOC1 (configuration not stated) | > 5000 | > 1000 |  |  | 
